# Dynein transport: inhibitors of GR-EGFP nuclear translocation, primary screen, dynein cargo transport inhibitor project, imaging, high-content, 3617.4 mouse cells; test concentration mostly 20 µM; stimulated with dexamethasone, 1 µM; stronger effect = lower value; z-score, hits read low; 220,000 compounds, 0.47% hits; AID 1381, 2008;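 active means plate z-score of nuclear minus cytoplasmic receptor signal below a set negative limit, without overly bright fluorescence or cell loss, cut at about -3.5 in these data, passing the limit was not always enough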;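 further: z-score of nuclear minus cytoplasmic ring GR-EGFP intensity difference per well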
#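 Buffer or medium: Induction medium lacking tetracycline, stripped serum | Also added: Dexamethasone agonist, 1.0 µM final, for 30 min | Timing: 48 h induction, 1 h compound, 30 min dex at 37 °C | Detection: Formaldehyde fixation, Hoechst nuclear stain, 10x automated fluorescence imaging | Measure: Nuclear versus cytoplasmic GR-EGFP signal, averaged per well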
# UPR XBP1 act: activators of adaptive XBP1 UPR arm, primary screen, cell-based, CHO-XBP1 luciferase reporter, luminescence, uHTS. IRE1-XBP1 UPR activation; percent of tunicamycin response, DMSO as zero. activation, % at 20 µM. 330,000 compounds, 0.33% hits. AID 463104, 2010;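 active means versus positive control, 20 µM dose yields 30% or more activation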;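 further: 100% = tunicamycin at 10 µg/mL and 0% = DMSO only wells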
#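 incubation = overnight seeding at 37 °C, 6 h compound treatment at 37 °C | assay system = CHO-XBP1 cells stably carrying IRE1-XBP1-driven luciferase reporter | input = 1000 cells per well | detection = luciferase luminescence | dosing = single point, 20 µM final compound, 1% DMSO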
# Mdm2 MdmX PPI: inhibitors of human Mdm2-MdmX association, primary screen, cell-based, luminescence, split luciferase, SaOS-2, uHTS; Protein Mdm4 (Homo sapiens) + E3 ubiquitin-protein ligase Mdm2 (Homo sapiens), …; SaOS-2 split-luciferase Mdm2/MdmX complementation; inhibition, % at 8 µM; 330,000 compounds, 3% hits; AID 485346, 2010;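 active means inhibition of at least 50% at 8 µM in the primary screen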
# Target sequence (O15151 whole entry, looked up): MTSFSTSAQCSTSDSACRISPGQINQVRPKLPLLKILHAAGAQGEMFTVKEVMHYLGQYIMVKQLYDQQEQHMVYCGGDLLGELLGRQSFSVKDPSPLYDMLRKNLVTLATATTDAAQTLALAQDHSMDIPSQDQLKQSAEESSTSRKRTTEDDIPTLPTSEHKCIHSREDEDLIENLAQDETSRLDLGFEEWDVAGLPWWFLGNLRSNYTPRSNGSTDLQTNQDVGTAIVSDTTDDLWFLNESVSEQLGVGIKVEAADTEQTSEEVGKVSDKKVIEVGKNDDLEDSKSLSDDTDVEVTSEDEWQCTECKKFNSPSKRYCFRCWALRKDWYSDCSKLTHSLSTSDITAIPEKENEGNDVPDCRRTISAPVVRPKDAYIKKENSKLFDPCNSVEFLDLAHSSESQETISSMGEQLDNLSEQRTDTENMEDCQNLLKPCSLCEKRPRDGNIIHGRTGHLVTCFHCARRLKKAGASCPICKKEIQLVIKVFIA
# Target sequence (Q00987 whole entry, looked up): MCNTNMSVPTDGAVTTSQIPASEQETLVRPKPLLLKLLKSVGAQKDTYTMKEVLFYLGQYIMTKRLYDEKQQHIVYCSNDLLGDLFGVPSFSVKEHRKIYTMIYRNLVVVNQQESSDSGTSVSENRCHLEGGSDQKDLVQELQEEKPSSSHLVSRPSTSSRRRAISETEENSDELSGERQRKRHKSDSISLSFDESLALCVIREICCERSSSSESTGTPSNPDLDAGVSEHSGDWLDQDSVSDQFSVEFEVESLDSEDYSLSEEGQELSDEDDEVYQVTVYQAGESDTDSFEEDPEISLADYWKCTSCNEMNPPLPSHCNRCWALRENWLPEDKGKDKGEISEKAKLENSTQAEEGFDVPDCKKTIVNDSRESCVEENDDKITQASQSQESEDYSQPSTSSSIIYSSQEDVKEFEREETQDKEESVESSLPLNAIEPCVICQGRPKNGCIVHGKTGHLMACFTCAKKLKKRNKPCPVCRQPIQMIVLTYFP
# UPR CHOP act: activators of apoptotic CHOP UPR arm, primary screen, cell-based, CHO-CHOP luciferase reporter, luminescence, uHTS. UPR activation; percent of tunicamycin response over DMSO baseline. 330,000 compounds, 0.34% hits. AID 449763, 2010. activation, % at 10 µM;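 active means at 10 µM dose, activation of 40% or more, normalized to positive control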;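 further: 100% = tunicamycin at 10 µg/mL and 0% = DMSO alone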
#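 Dosing – one dose, 10 µM in 0.5% DMSO · System – CHO-CHOP cells, stable luciferase reporter of PERK-eIF2a-CHOP signalling · Input – 500 cells/well · Control set – tunicamycin 10 µg/mL final as positive, DMSO-only wells as negative · Timing – 6 h compound treatment, 37 °C · Measure – % activation vs tunicamycin · Technique – luminescence read with Steady-Glo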
# Mdm2 ligase inh: MDM2-luciferase reporter signal enhancers, primary screen, MDM2 E3 ligase inhibitor project, cell-based, luminescence, 1536-well. AID 1230, 2008. 210,000 compounds, 0.11% hits. cell-based MDM2 ubiquitination luciferase reporter, 2 h; 0 = plate control, 100 = twice control, blank-subtracted. signal enhancement, % at 5 µM. E3 ubiquitin-protein ligase Mdm2 (Homo sapiens), Q00987;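 active means signal enhancement of 30% or more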;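 further: luminescence tracks abundance of the self-degrading MDM2-luciferase fusion protein; higher signal means inhibition of MDM2 E3 ligase activity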
#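 Assay system: stable mammalian line carrying autodegrading MDM2–luciferase fusion reporter; amount: 2000 cells seeded into each well; buffer or medium: DMEM; benchmarks: plate control and blank wells; signal: luciferase luminescence; timing: 2 h compound exposure at 37 °C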
# B2AR ag: beta2AR agonists driving receptor internalization, primary screen, cell-based, FAP fluorogen, flow cytometry; Beta-2 adrenergic receptor (Homo sapiens), P07550; Am2.2-beta2AR cells; response, % (concentration not given with the values); 340,000 compounds, 0.43% hits;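 active means response above a set limit, near 3 SD of response in nonfluorescent compounds, cut at about 42% in these data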
# Mdm2-MdmX conf: Mdm2-MdmX complex disruptors, retested hits, confirmation, luminescence, single concentration | Mdm2-MdmX binding, luminescent assay | shares compounds with Mdm2 MdmX PPI | 10,000 compounds, 55% hits | AID 489028, 2010 | inhibition, % at 8 µM; in the data active means inhibition above about 40%
# Full FLuc ctr: full-length luciferase signal inhibition, confirmation, counter-screen for Mdm2/MdmX interaction inhibitor project, cell-based, single concentration, SaOS-2; 6,200 compounds, 77% hits; shares compounds with Mdm2 MdmX PPI; SaOS-2 full-length luciferase counterscreen, luminescence; inhibition, % at 8 µM;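 active means mean inhibition at 8 µM reaching about 37%, which flags the compound as non-specific, limit read from the data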;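 further: p53-null SaOS-2 cells with luciferase driven by a doxycycline-inducible promoter; compound on cells about two nights before reading with doxycycline added after day one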
# * = called active by the depositor; nt = no result shown. Compounds with a hit are over-represented: about 3.7% of the library has one in this group of screens.
SMILES,Dynein transport,UPR XBP1 act,Mdm2 MdmX PPI,UPR CHOP act,Mdm2 ligase inh,B2AR ag,Mdm2-MdmX conf,Full FLuc ctr
COC(=O)c1sccc1NC(=O)c1ccc(C(C)C)cc1,nt,-3,-6,2,nt,1,nt,nt
Cc1cc(C(=O)CCl)c(C)n1-c1c(C)n(C)n(-c2ccccc2)c1=O,-3,6,51*,28,-13,6,35,nt
CCCCCCC[C@@H](C/C=C/CCC(=O)N(C)C/C(=C/Cl)C/C(=C\C(=O)N1CC(OC)=CC1=O)OC)OC,nt,-3,60*,12,nt,93*,-20,nt
Cc1ccc(/C=C2/SC(=S)N(CCCC(=O)Nc3ccc(O)cc3)C2=O)cc1,0.099,-3,92*,-4,-1,-1,94*,54*
C[C@H]1CN([C@@H](C)CO)C(=O)c2cccc(NC(=O)Nc3ccc(C(F)(F)F)cc3)c2O[C@@H]1CN(C)S(=O)(=O)c1ccc(Cl)cc1,nt,6,58*,2,nt,17,14,nt
N#Cc1sc2nccc(Nc3ccccc3)c2c1N,nt,-5,92*,-1,nt,-7,78*,49*
CNC(=O)CSc1nnc(-c2ccco2)n1-c1cccc(OC)c1,nt,-3,24,-2,nt,3,nt,nt
CCN(C[C@H]1N[C@@](Cc2ccccc2)(C(=O)OC)[C@H]2C(=O)N(Cc3ccccc3)C(=O)[C@@H]12)C(=O)Nc1ccc(C)cc1,nt,0,54*,5,nt,6,51*,74*
O=C(NCCc1ccccc1)C1CCC(CNc2nc(=S)[nH]c3ccccc23)CC1 (stereo unspecified),1,0,96*,1,1,-11,6,nt
COc1nc(-c2ccc(Cl)cc2)ccc1-c1noc(-c2ccco2)n1,0.52,0,54*,1,nt,5,-9,nt
COc1ccc(CCNC(=O)Cn2nnc(-c3ccc(N4CCOCC4)cc3)n2)cc1OC,-0.71,1,28,19,-16,-2,nt,nt
O=C(CN1C(=O)/C(=C\c2ccccc2Cl)Oc2ccccc21)NCc1cccnc1,-0.28,2,76*,0,-4,-5,1,nt
Cc1cccnc1NC(=S)Nc1ccc(Br)cc1Cl,-1,1,-192,4,-6,-9,nt,nt
COCCN(CC(=O)Nc1ccccc1C(F)(F)F)C(=O)c1ccc(-n2cccn2)cc1,nt,-2,-11,2,nt,2,nt,nt
O=C(O)c1ccc(Cl)c(NCc2cccs2)c1,nt,0,24,1,nt,-1,nt,nt
O=CN/N=C/c1c(O)ccc2ccccc12,-0.61,0,50*,-1,-14,-4,30,nt
O=C1C=CC(=O)N1c1ccc2c(c1)Cc1cc(F)ccc1-2,nt,nt,nt,nt,nt,4,nt,nt
CC(=O)Nc1ccc(NC(=O)C(C)Oc2ccccc2F)cc1 (stereo unspecified),-0.27,-1,-1,0,-21,9,nt,nt
CCOc1ccc(OCc2ccc(C(=O)NN=Cc3ccc[nH]3)cc2)cc1,nt,3,84*,3,nt,14,73*,28
